Measurements of several laboratories.
Protocols differ between the studies behind these lines.
CDK7: Cyclin-dependent kinase 7 (CDK7, Homo sapiens, UniProt P50613)
CDK7 with cyclin H: Cyclin-dependent kinase 7, with cyclin H (CDK7, Homo sapiens, UniProt P50613)

| Compound | target | read-out | mode | technique | tested at | measurement | value |
| --- | --- | --- | --- | --- | --- | --- | --- |
| CCN(CC)c1ccc(C2=NNC(=O)CC2C)cc1[N+](=O)[O-] (centres unmarked) | CDK7 | enzyme activity | inhibitor |  | 10 µM | remaining activity | 96% |
| Cn1cnc(Br)c1C1=CN(c2ncnc3[nH]cnc23)CCS1 | CDK7 | enzyme activity | inhibitor | radiometric | 2 µM | inhibition | 44.3% |
| CC[C@]12CCCN3CCc4c(n(c5ccccc45)[C@@](O)(C(=O)OC)C1)[C@@H]32 | CDK7 with cyclin H | enzyme activity | inhibitor | ADP detection | 10 µM | inhibition | -20.8% |
| CC(C)(O)[C@H]1CC[C@H](Nc2ccc3ncc(-c4cccc(C(F)(F)F)c4)n3n2)CC1 | CDK7 with cyclin H | enzyme activity | inhibitor |  | 1 µM | remaining activity | 96.6% |
| O=C1NC(=O)c2cc(Nc3ccc(F)cc3)c(Nc3ccc(F)cc3)cc21 | CDK7 with cyclin H | cell-free assay |  |  | 0.5 µM | remaining signal | 100% |
| CNC(=O)Nc1ccc2c(c1)[C@@]1(CC2)OC(=O)N(CC(=O)N(Cc2ccc(F)cc2)[C@@H](C)C(F)(F)F)C1=O | CDK7 | cell-free assay |  | competition with immobilised ligand | 1 µM | remaining binding | 76% |
| COC(=O)C1=CO[C@@H](C)[C@H]2CN3CCc4c([nH]c5ccccc45)[C@@H]3C[C@H]12 | CDK7 with cyclin H | enzyme activity | inhibitor | ADP detection | 10 µM | inhibition | -41.8% |
| Cc1ccc(C(=O)Nc2ccc(CN3CCN(C)CC3)c(C(F)(F)F)c2)cc1C#Cc1cnc2cccnn12 | CDK7 | enzyme activity | inhibitor |  | 23.5 nM | remaining activity | 47% |
| CN([C@@H]1CCc2c(CC(=O)O)c3cc(S(C)(=O)=O)ccc3n2C1)S(=O)(=O)c1ccc(F)cc1 | CDK7 | cell-free assay |  | competition with immobilised ligand | 1 µM | remaining binding | 87% |
| COc1c(-c2ccccc2)oc2c(ccc3occc32)c1=O | CDK7 with cyclin H | enzyme activity | inhibitor | ADP detection | 10 µM | inhibition | -0.1% |
| CCCOc1ccc(OC)c(F)c1C(=O)c1ccc(C(=O)N[C@@H]2CNC[C@H]2NC(=O)c2ccc3[nH]ncc3c2)cc1 | CDK7 | enzyme activity | inhibitor |  | 10 µM | remaining activity | 13% |
| CC(=O)Nc1c(C(C)=O)c(=O)n(C)c2nc(-c3ccc(Cl)cc3Cl)c(-c3ccc(Cl)cc3)cc12 | CDK7 | cell-free assay |  | competition with immobilised ligand | 1 µM | remaining binding | 100% |
| Cc1ccc(C(=O)NCc2ccsc2)cc1C#Cc1cn(C(C)C)c2ncnc(N)c12 | CDK7 | enzyme activity | inhibitor |  | 1 µM | activity vs control | 94% |
| Cc1cc(NC(=O)c2cccc(S(F)(F)(F)(F)F)c2)cc(-n2ccn3nc(-c4cccnc4)cc23)c1 | CDK7 | cell-free assay |  | competition with immobilised ligand | 1 µM | remaining binding | 100% |
| COc1c(C(=O)/C=C(\O)c2ccccc2)ccc2occc12 | CDK7 with cyclin H | enzyme activity | inhibitor | ADP detection | 10 µM | inhibition | -26% |
| C[C@H](c1ccc(F)cc1)N(Cc1cccc(C(=O)O)c1)C(=O)c1cnc2ccccc2c1 | CDK7 | cell-free assay |  | competition with immobilised ligand | 1 µM | remaining binding | 100% |
| Cc1cc(=O)c2c(O)cc(O)cc2o1 | CDK7 with cyclin H | enzyme activity | inhibitor | ADP detection | 10 µM | inhibition | 29.4% |
